Molecules are shown by their SMILES.

This test is described as follows: Inhibition of yeast alpha-glucosidase pre-incubated for 10 mins followed by pNPG substrate addition and measured every 30 secs for 35 mins. Set-up: species or system Saccharomyces cerevisiae. The method, boiled down: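 S. cerevisiae α-glucosidase (enzyme solution 2.0 U/mL) in 100 mM phosphate buffer, pH 7.5, with NaN3. Serial DMSO dilutions, nine concentrations, in triplicate. Preincubated 10 min at 28 °C, then p-NPG added (substrate solution 10 mM). A405 read every 30 s for 35 min. Inhibition taken from rate slope versus enzyme–substrate blanks; IC50 from three-parameter curve fit.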

As a reminder, the IC50 is the concentration that inhibits the measured activity by half. The low end stands for greater potency, the high end for weaker potency. In turn, `C[C@@H]1O[C@@H](Oc2c(-c3ccc(O)cc3)oc3cc(O)cc(O)c3c2=O)[C@H](OC(=O)/C=C\c2ccc(O)cc2)[C@H](O)[C@H]1OC(=O)/C=C/c1ccc(O)cc1` gave an IC50 of 35.3 µM.
The figure for `COc1ccc(-c2oc3cc(O)cc(O)c3c(=O)c2O[C@@H]2O[C@@H](C)[C@H](OC(=O)/C=C\c3ccc(O)cc3)[C@@H](O)[C@H]2OC(=O)/C=C/c2ccc(O)cc2)cc1O` is 28.2 µM.
The figure for `COc1ccc(-c2oc3cc(O)cc(O)c3c(=O)c2O[C@@H]2O[C@@H](C)[C@H](OC(=O)/C=C\c3ccc(O)cc3)[C@@H](O)[C@H]2OC(=O)/C=C\c2ccc(O)cc2)cc1` is 5.9 µM.
The figure for `C[C@@H]1O[C@@H](Oc2c(-c3ccc(O)cc3)oc3cc(O)cc(O)c3c2=O)[C@H](OC(=O)/C=C/c2ccc(O)cc2)[C@H](O)[C@H]1OC(=O)/C=C\c1ccc(O)cc1` is 16.1 µM.
In turn, `COc1ccc(-c2oc3cc(O)cc(O)c3c(=O)c2O[C@@H]2O[C@@H](C)[C@H](OC(=O)/C=C\c3ccc(O)cc3)[C@@H](O)[C@H]2OC(=O)/C=C/c2ccc(O)cc2)cc1` yielded an IC50 of 6.8 µM. Against the preceding compound, the IC50 is about 2.4-fold lower.
Under `COc1ccc(-c2oc3cc(O)cc(O)c3c(=O)c2O[C@@H]2O[C@@H](C)[C@H](OC(=O)/C=C/c3ccc(O)cc3)[C@@H](O)[C@H]2OC(=O)/C=C/c2ccc(O)cc2)cc1` stands 26.9 µM; under `C[C@@H]1O[C@@H](Oc2c(-c3ccc(O)cc3)oc3cc(O)cc(O)c3c2=O)[C@H](OC(=O)/C=C/c2ccc(O)cc2)[C@H](O)[C@H]1OC(=O)/C=C/c1ccc(O)cc1`, 12.9 µM; under `C[C@H]1O[C@H](O[C@H]2[C@H](O)[C@@H](O)[C@@H](O[C@H]3[C@H](O)[C@@H](O)C(O)O[C@@H]3CO)O[C@@H]2CO)[C@H](O)[C@@H](O)[C@@H]1N[C@H]1C=C(CO)[C@@H](O)[C@H](O)[C@H]1O` (some centres undefined) [ACARBOSE], 266 µM.
Under `COc1ccc(-c2oc3cc(O)cc(O)c3c(=O)c2O[C@@H]2O[C@@H](C)[C@H](OC(=O)/C=C/c3ccc(O)cc3)[C@@H](O)[C@H]2OC(=O)/C=C\c2ccc(O)cc2)cc1` stands 10.1 µM.

These data come from ChEMBL document CHEMBL4330146, “Identification of α-Glucosidase Inhibitors in Machilus litseifolia by Combined Use of High-Resolution α-Glucosidase Inhibition Profiling and HPLC-PDA-HRMS-SPE-NMR” (J Nat Prod, 2019).
